Experimental data: ChEMBL document CHEMBL1800056, “Discovery of 2-(6-{[(6-fluoroquinolin-2-yl)methyl]amino}bicyclo[3.1.0]hex-3-yl)-N-hydroxypyrimidine-5-carboxamide (CHR-3996), a class I selective orally active histone deacetylase inhibitor” (J Med Chem, 2010)

How the values were obtained:
[1] = Half life in dog at 10 mg/kg, po; assay type: ADME, organism-based, Canis lupus familiaris; parameters: dose 10 mg/kg, route oral; conditions: in vivo
Summary of the method: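 Dog single dose: iv 1 mg/kg in 5% DMSO-HPβC (11.25% w/v); po 10 mg/kg in 5% DMSO-saline. AUC0-t in ng h/mL, clearance in (mL/min)/kg, t1/2 in h, F in %.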

[2] = test system: MOLT-4; experiment: Ratio of GI50 for SAHA to compound for human MOLT4 cells after 72 hrs by WST-1 assay; assay type: functional
Summary of the method: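 Cells seeded at (1-5) × 10³/well in serum-containing medium and grown 24 h at 37 °C, 5% CO₂. They were then exposed for 72 h to HDAC inhibitor (0.6-10000 nM), with SAHA run alongside in the same panel. WST-1 was added for the final 4 h and read at 450 nm (650 nm reference). GI50 taken as 50% inhibition of the vehicle response, n = 6.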

[3] = Drug level in tumor of BALB/c mouse at 50 mg/kg, po administered daily for 14 days; assay type: ADME, organism-based, Neoplasm; parameters: dose 50 mg/kg, route oral; conditions: read-out: Drug uptake
Summary of the method: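 HCT116 xenografts in female nude BALB/c mice, run at EpiStem. Oral daily dosing for 14 days in 5% DMSO-saline at 50 or 75 mg/kg. Tumor volume measured relative to start; drug concentrations in tumor and plasma measured.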

[4] = Ratio of drug level in spleen to plasma of CrTac:NCr-Fox1(nu) athymic mouse at 50 mg/kg, po administered daily for 16 days; assay type: ADME, organism-based; parameters: dose 50 mg/kg, route oral
Summary of the method: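 Female CrTac:NCr-Fox1(nu) athymic mice, 6-8 weeks old, inoculated bilaterally sc with 2 million HCT116 colon carcinoma cells. Dosing at 50 mg/kg po daily in 10% DMSO-saline started on day 6 (tumors approx. 5 mm diameter). Controls received vehicle alone. On day 16, plasma, spleen and tumor were collected and frozen for PK assays of drug levels.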

half-life [1] [min] | concentration at 336 h [3] [ng/mL] | Kp at 384 h [4] | Structure (SMILES) | RatioGI50 [2]
54 | 133 | – | O=C(NO)c1cnc(N2C[C@@H]3[C@H](C2)[C@H]3NCc2ccc3cc(F)ccc3n2)nc1 [NANATINOSTAT] | 21.6
– | – | 4 | O=C(NO)c1cnc(N2C[C@@H]3[C@H](C2)[C@H]3NCc2ccc(Cl)cc2)nc1 | –
